Results taken from PubChem BioAssay AID492974 (The Scripps Research Institute Molecular Screening Center, 2010).
Calls of active or inactive are those of the source.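 The calls were made as follows: active = inhibition of the enzyme above 50%; inactive = the rest.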

Target: Aspartyl aminopeptidase (Plasmodium falciparum (isolate 3D7)) (UniProt Q8I2J3)
Experiment: inhibition of purified P. falciparum M18AAP – biochemical, fluorescence, powder samples, assay provider, late-stage follow-up (AID 492974)
Details: recombinant PfM18AAP, H-Glu-NHMec fluorogenic substrate; at 5 µM; hits give high values
How it was run: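 Test system: Recombinant PfM18AAP enzyme | Input: 1 µg/mL enzyme | Timing: 10 min preincubation, 30 min read | Measured by: Fluorescence, ex 370 nm / em 460 nm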

Sequence of Aspartyl aminopeptidase (Plasmodium falciparum (isolate 3D7)) (Q8I2J3 whole entry, looked up): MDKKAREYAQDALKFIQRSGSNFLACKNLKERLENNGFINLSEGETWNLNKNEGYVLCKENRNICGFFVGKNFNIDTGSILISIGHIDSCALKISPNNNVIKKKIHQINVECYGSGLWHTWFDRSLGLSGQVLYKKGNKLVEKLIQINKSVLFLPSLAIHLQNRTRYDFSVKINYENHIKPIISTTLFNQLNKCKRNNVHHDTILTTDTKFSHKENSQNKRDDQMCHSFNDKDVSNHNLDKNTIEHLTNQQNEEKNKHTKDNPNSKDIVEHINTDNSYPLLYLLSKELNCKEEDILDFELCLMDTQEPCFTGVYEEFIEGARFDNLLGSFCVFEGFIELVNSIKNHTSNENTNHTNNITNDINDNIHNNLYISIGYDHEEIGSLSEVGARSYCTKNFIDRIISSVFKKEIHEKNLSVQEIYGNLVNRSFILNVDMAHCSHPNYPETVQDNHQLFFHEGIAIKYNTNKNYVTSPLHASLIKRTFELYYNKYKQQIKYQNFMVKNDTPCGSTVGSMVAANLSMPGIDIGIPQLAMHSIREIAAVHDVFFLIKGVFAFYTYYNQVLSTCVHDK

Compound | inhibition
NCCc1ccc(O)c(O)c1 | 40% (inactive)
Cc1ccc(-n2c(O)c(/C=N/n3cnnc3)c3ccccc3c2=O)cc1 | 18% (inactive)
Cc1ccc(Cl)cc1NC(=S)Nn1cnnc1 | 17% (inactive)
O=c1[nH]c(CSc2ncn[nH]2)nc2ccccc12 | 0% (inactive)
Oc1ccc(/C=C/c2cc(O)cc(O)c2)cc1 | 50%
Br/C(C=Nn1cnnc1)=C\c1ccccc1 | 17% (inactive)
O=C(NC(=S)Nn1cnnc1)c1ccccc1Br | 15% (inactive)
CS(=O)(=O)c1ccc2c(c1)sc1nc(=O)c(/C=C3/C=CC(=O)C(O)=C3)c(N)n12 | 55%
CCOC(=O)C1=C(CS(=O)(=O)c2ccc(F)cc2)NC(=O)NC1c1ccc(O)c(O)c1 (stereo unspecified) | 58%
O=C(COc1ccccc1C(=O)N/N=C/c1ccc(O)c(O)c1)N/N=C/c1ccc(O)c(O)c1 | 76%
O=C(Nc1cc(Cl)ccc1Cl)Nn1cnnc1 | 54%
CN1CCc2cccc3c2[C@@H]1Cc1ccc(O)c(O)c1-3 | 35% (inactive)
Cc1nc2ccccn2c1C(=O)NNC(=O)Nc1ccccc1 | 11% (inactive)
Cc1cc(C)n2c(=S)[nH]nc2n1 | 30% (inactive)
O=C(Nc1ccccc1Cl)Nn1cnnc1 | 35% (inactive)
Cc1ccc([N+](=O)[O-])cc1-c1[nH]c(-c2ccc(O)c(O)c2)nc1-c1ccccc1 | 83%
Oc1ccc(C2=Nn3c(nnc3-c3ccco3)SC2)cc1O | 52%
COc1ccc2nc(C)cc(SCC(=O)N/N=C/c3ccc(O)c(O)c3)c2c1 | 63%
O=c1c(O)c(-c2ccc(O)c(O)c2)oc2cc(O)cc(O)c12 | 43% (inactive)
O=C(O)c1cn[nH]c1-n1cnnn1 | 2% (inactive)
O=C(Nn1cnnc1)c1csc2ccccc12 | 22% (inactive)
O=C(Nc1ccc(Cl)cc1Cl)Nn1cnnc1 | 48% (inactive)
O=C(CSc1ncn[nH]1)Nc1nc(-c2ccccc2)ns1 | 7% (inactive)
S=C(Nc1cc(Cl)ccc1Cl)Nn1cnnc1 | 24% (inactive)
COc1cc([N+](=O)[O-])ccc1NC(=O)Nn1cnnc1 | 4% (inactive)
Cc1ccc(NC(=S)Nn2cnnc2)c(C)c1 | 3% (inactive)

Compound | inhibition
O=C(Nc1ccc(Br)cc1Cl)Nn1cnnc1 | 71%
COC(=O)CN(n1cnnc1)S(=O)(=O)c1ccccc1Cl | 26% (inactive)
CC1=NNC(=O)/C1=C\c1cn(-c2ccccc2)nc1-c1ccc(F)cc1 | 9% (inactive)
COc1cc(Br)cc(/C=N/c2ncn[nH]2)c1O | 0% (inactive)
COC(=O)CN(n1cnnc1)S(=O)(=O)c1ccccc1 | 0% (inactive)
Cc1nc(-c2ccc(O)c(O)c2)cs1 | 74%
Cc1cc(OCC(=O)Nn2cnnc2)ccc1Br | 55%
O=C(CSc1nnc(-c2ccccc2)o1)Nn1cnnc1 | 58%
CCc1ccccc1NC(=S)Nn1cnnc1 | 6% (inactive)
COc1cccc2c(SCC(=O)N/N=C/c3ccc(O)c(O)c3)cc(C)nc12 | 51%
COc1ccc(C(=O)n2cnnc2N)cc1 | 4% (inactive)
O=C(O)c1ccc(O)c(O)c1 | 21% (inactive)
COc1cccc(-c2cc(C(=O)Nn3cnnc3)c3ccccc3n2)c1 | 25% (inactive)
Cc1cc(=O)[nH]c(SCC(=O)c2ccc(O)c(O)c2)n1 | 0% (inactive)
Oc1ccc(-c2cn3ccccc3n2)cc1O | 42% (inactive)
O=C(Nc1cccc(Cl)c1Cl)Nn1cnnc1 | 29% (inactive)
Cc1cc(C)cc(C(=O)n2cnnc2N)c1 | 0% (inactive)
Oc1ccc(-c2csc(-c3cccnc3)n2)cc1O | 81%
COC(=O)c1cc(C(=O)Nn2cnnc2)cc([N+](=O)[O-])c1 | 48% (inactive)
CC1(C)CC2(CC(c3ccccc3F)c3ccc(O)c(O)c3O2)NC(=S)N1 (stereo unspecified) | 50%
COc1ccc(Cl)cc1NC(=O)Nn1cnnc1 | 22% (inactive)
Cc1cccc(NC(=S)Nn2cnnc2)c1C | 13% (inactive)
CN1C(=O)N(c2cccc3ccccc23)C(n2cncn2)C1(C)C (stereo unspecified) | 5% (inactive)
O=c1[nH]c(=S)[nH]c(O)c1/C=C1\C=c2ccccc2=N1 | 42% (inactive)
Cc1c(Cl)cccc1NC(=O)Nn1cnnc1 | 10% (inactive)
O=C(Nc1ccc([N+](=O)[O-])cc1)Nn1cnnc1 | 59%

Compound | inhibition
O=c1c2c([N+](=O)[O-])cc([N+](=O)[O-])cc2sn1Cc1ccccc1 | 44% (inactive)
COC(=O)CN(n1cnnc1)S(=O)(=O)c1ccc(C)cc1 | 0% (inactive)
COc1cc([N+](=O)[O-])ccc1NC(=S)Nn1cnnc1 | 52%
Nc1nncn1C(=O)CCCOc1ccc(Cl)cc1Cl | 0% (inactive)
O=C(Nc1ccc(Cl)c(Cl)c1)Nn1cnnc1 | 63%
CC(C)n1c(SCC(=O)Nc2nncs2)nnc1-c1ccco1 | 5% (inactive)
CC1(C)CC(=O)c2c(oc3cc(O)c(O)cc23)C1 | 29% (inactive)
OC(Cn1cnnc1)c1ccccc1 (stereo unspecified) | 19% (inactive)
O=S(=O)(Nn1cnnc1)c1ccccc1 | 10% (inactive)
Oc1ccc(-c2csc(-c3ccccc3)n2)cc1O | 90%
O=C(Nc1cccc(C(F)(F)F)c1)Nn1cnnc1 | 27% (inactive)
Cc1ccc(Cl)cc1NC(=O)Nn1cnnc1 | 35% (inactive)
COc1ccc(NC(=O)NNC(=O)CCc2ccc(O)c(O)c2)cc1OC | 23% (inactive)
O=C(CNC(=O)c1ccccc1)NCCc1ccc(O)c(O)c1 | 50%
CCC(C)c1ccc(O)c(N)c1 (stereo unspecified) | 65%
O=C(CSc1ncn[nH]1)OCN1C(=O)c2ccccc2C1=O | 0% (inactive)
CCN(CC)S(=O)(=O)c1ccc(C(=O)Nn2cnnc2)cc1 | 26% (inactive)
O=C(Nn1cnnc1)c1ccccc1-c1ccccc1 | 21% (inactive)
O=C(CSc1nn(-c2ccccc2)c(=S)s1)Nn1cnnc1 | 15% (inactive)
Oc1ccc(CCNc2c3ccccc3nc3ccccc23)cc1O | 52%
Oc1cc(O)c2c(c1)O[C@H](c1ccc(O)c(O)c1)[C@H](O)C2 | 49% (inactive)
O=C(CSc1nc2ccccc2c(=O)[nH]1)c1ccc(O)c(O)c1 | 10% (inactive)
O=C(O)CSc1ncn[nH]1 | 0% (inactive)
O=[N+]([O-])c1cc([N+](=O)[O-])c2cccnc2c1Oc1ccccc1O | 16% (inactive)
